In ChEMBL document CHEMBL2331340, “Novel antitumor indolizino[6,7-b]indoles with multiple modes of action: DNA cross-linking and topoisomerase I and II inhibition” (J Med Chem, 2013):
Active and inactive are the calls of the source. No cut-off for these calls is given here.

Columns and labels:
MX1 = test: Cytotoxicity against human MX1 cells after 72 hrs by SRB assay; assay type: functional, cell-based; details: MX1, 72 h
PC-3 = test: Cytotoxicity against human PC3 cells after 72 hrs by Alamar blue assay; assay type: functional, cell-based; details: PC-3, 72 h
Summary of the method: (§1)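 Cells exposed to compound for 72 h, then Alamar blue added with a further 10−12 h at 37 °C and a spectrophotometric read. IC50 from six or seven concentrations by median-effect analysis; mean ± STDEV, n = 3. CL141T is a line derived from a patient lung tumor passaged as a SCID mouse xenograft.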

CCRF-CEM = test: Cytotoxicity against human CCRF-CEM cells after 72 hrs by XTT assay; assay type: functional, cell-based
Summary of the method: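 CCRF-CEM T-ALL cells incubated with compound for 72 h. XTT with phenazine methosulfate then added for 6 h at 37 °C, absorbance read at 450 and 630 nm. IC50 from six or seven concentrations by median-effect analysis; mean ± STDEV, n = 3.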

[1] = Cytotoxicity against human CL141T cells after 72 hrs by Alamar blue assay; assay type: functional, cell-based; summary of the method: as §1
HCT-116 = test: Cytotoxicity against human HCT116 cells after 72 hrs by Alamar blue assay; assay type: functional, cell-based; details: HCT-116, 72 h; summary of the method: as §1
[2] = Cytotoxicity against human OECM1 cells after 72 hrs by Alamar blue assay; assay type: functional, cell-based; details: OECM1, 72 h; summary of the method: as §1
[3] = Resistance factor, ratio of IC50 for human KB-VIN10 cells to IC50 for human KB cells; assay type: functional
KB = test: Cytotoxicity against human KB cells after 72 hrs by Alamar blue assay
[4] = Cytotoxicity against human KB-VIN10 cells after 72 hrs by Alamar blue assay; details: KB-VIN10, 72 h
[5] = Cytotoxicity against human H460 cells after 72 hrs by Alamar blue assay; assay type: functional, cell-based; details: NCI-H460, 72 h; summary of the method: as §1
HT-29 = test: Cytotoxicity against human HT-29 cells after 72 hrs by Alamar blue assay; assay type: functional, cell-based; details: HT-29, 72 h; summary of the method: as §1
A549 = test: Cytotoxicity against human A549 cells after 72 hrs by Alamar blue assay; assay type: functional, cell-based; details: A549, 72 h; summary of the method: as §1
MES-SA = test: Resistance factor, ratio of IC50 for human MES-SA/Dx5 cells to IC50 for human MES-SA cells; assay type: functional
[6] = Cytotoxicity against human MES-SA/Dx5 cells after 72 hrs by Presto Blue assay; assay type: functional, cell-based; details: MES-SA/Dx5, 72 h
Summary of the method: (§2)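 MES-SA and doxorubicin-resistant MES-SA/dx5 cells exposed for 72 h, then PrestoBlue added for 3 h at 37 °C, absorbance read at 570 and 600 nm. IC50 by median-effect analysis of six or seven concentrations; mean ± STDEV of three to six independent experiments.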

[7] = Cytotoxicity against human MES-SA cells after 72 hrs by Presto Blue assay; assay type: functional, cell-based; summary of the method: as §2
[8] = Cytotoxicity against human HEL299 cells; assay type: cell-based; details: HEL 299
Escherichia coli = test: Induction of Escherichia coli pEGFP-N1 DNA interstrand cross-linking at 1 to 10 uM after 2 hrs by alkaline agarose gel shift assay
Summary of the method: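 Plasmid pEGFP-N1 DNA (1500 ng) incubated with compound at 1, 5 and 10 μM in 3 mM NaCl/1 mM sodium phosphate pH 7.4/1 mM EDTA, 2 h at 37 °C. DNA then BamHI-linearized, EtOH-precipitated, denatured in 0.5 N NaOH/10 mM EDTA, run on 0.8% alkaline agarose at 4 °C (18 V, 22 h), stained with ethidium bromide.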

CCNC(=O)OCc1c(COC(=O)NCC)c(-c2ccc(Cl)cc2)n2c1Cc1c(n(C)c3ccccc13)C2
IC50 (MX1): 1.83 µM | IC50 (PC-3): 4.95 µM | IC50 (CCRF-CEM): 350 nM | IC50 [1]: 7.88 µM | IC50 (HCT-116): 1.17 µM | IC50 [2]: 9.01 µM

COc1cc(-c2c(CO)c(CO)c3n2Cc2c(c4ccccc4n2C)C3)cc(OC)c1OC
IC50 (CCRF-CEM): 4450 nM

CCNC(=O)OCc1c(COC(=O)NCC)c(-c2ccccc2)n2c1Cc1c(n(C)c3ccccc13)C2
IC50 (PC-3): 9.13 µM | IC50 (CCRF-CEM): 230 nM | IC50 [1]: 10.5 µM | IC50 [2]: 5.19 µM

CCNC(=O)OCc1c(COC(=O)NCC)c(-c2ccc(F)c(Cl)c2)n2c1Cc1c(n(C)c3ccccc13)C2
IC50 (CCRF-CEM): 1800 nM

CC[C@]1(O)C[C@H]2CN(CCc3c([nH]c4ccccc34)[C@@](C(=O)OC)(c3cc4c(cc3OC)N(C=O)[C@H]3[C@@](O)(C(=O)OC)[C@H](OC(C)=O)[C@]5(CC)C=CCN6CC[C@]43[C@@H]65)C2)C1 [VINCRISTINE]
Ratio IC50 [3]: 143.7 | IC50 (KB): 2.11 nM | IC50 [4]: 303 nM

CCNC(=O)OCc1c(COC(=O)NCC)c(-c2ccc(F)c(F)c2)n2c1Cc1c(n(C)c3ccccc13)C2
IC50 (PC-3): 6.76 µM | IC50 (CCRF-CEM): 130 nM | IC50 [5]: 18.9 µM | IC50 [1]: 9.61 µM | IC50 [2]: 14.4 µM

CC(C)NC(=O)OCc1c(COC(=O)NC(C)C)c(-c2ccc(F)c(Cl)c2)n2c1Cc1c(n(C)c3ccccc13)C2
IC50 (CCRF-CEM): 1910 nM

Cn1c2c(c3ccccc31)Cc1c(CO)c(CO)c(-c3ccc(F)c(F)c3)n1C2
IC50 (CCRF-CEM): 7940 nM

CC(C)NC(=O)OCc1c(COC(=O)NC(C)C)c(-c2ccccc2)n2c1Cc1c(n(C)c3ccccc13)C2
IC50 (PC-3): 7.84 µM | IC50 (CCRF-CEM): 130 nM | IC50 [5]: 4.72 µM | IC50 [1]: 9.6 µM | IC50 [2]: 4.87 µM

CCNC(=O)OCc1c(COC(=O)NCC)c(-c2ccc(OC)c(OC)c2)n2c1Cc1c(n(C)c3ccccc13)C2
IC50 (PC-3): 8.03 µM | IC50 (CCRF-CEM): 300 nM | IC50 [1]: 11.2 µM | IC50 [2]: 5.29 µM

CCNC(=O)OCc1c(COC(=O)NCC)c(-c2cc(OC)c(OC)c(OC)c2)n2c1Cc1c(n(C)c3ccccc13)C2
IC50 (CCRF-CEM): 620 nM

Cn1c2c(c3ccccc31)Cc1c(CO)c(CO)c(-c3ccccc3)n1C2
IC50 (CCRF-CEM): 1170 nM

CCn1c2c(c3ccccc31)Cc1c(COC(=O)NC(C)C)c(COC(=O)NC(C)C)c(C)n1C2
IC50 (PC-3): 3.28 µM | IC50 (CCRF-CEM): 140 nM | IC50 (HT-29): 6.36 µM | IC50 (A549): 2.64 µM | IC50 [1]: 1.88 µM | IC50 (HCT-116): 2.2 µM | IC50 [2]: 2.27 µM

CCNC(=O)OCc1c(COC(=O)NCC)c(-c2ccc(OC)cc2)n2c1Cc1c(n(C)c3ccccc13)C2
IC50 (PC-3): 8.3 µM | IC50 (CCRF-CEM): 100 nM | IC50 [1]: 8.13 µM | IC50 (HCT-116): 7.1 µM | IC50 [2]: 6.15 µM

COc1ccc(-c2c(COC(=O)NC(C)C)c(COC(=O)NC(C)C)c3n2Cc2c(c4ccccc4n2C)C3)cc1
IC50 (PC-3): 6.84 µM | IC50 (CCRF-CEM): 120 nM | IC50 [5]: 9.52 µM | IC50 [1]: 4 µM | IC50 (HCT-116): 5.93 µM | IC50 [2]: 4.17 µM

CCc1c(COC(=O)NC(C)C)c(COC(=O)NC(C)C)c2n1Cc1c(c3ccccc3n1C)C2
IC50 (PC-3): 2.1 µM | IC50 (CCRF-CEM): 160 nM | IC50 [1]: 2.66 µM | IC50 (HCT-116): 2.22 µM | IC50 [2]: 2.02 µM

CCNC(=O)OCc1c(COC(=O)NCC)c(-c2ccc(F)cc2)n2c1Cc1c(n(C)c3ccccc13)C2
IC50 (PC-3): 14.6 µM | IC50 (CCRF-CEM): 390 nM | IC50 [1]: 12.4 µM | IC50 [2]: 8.6 µM

CCNC(=O)OCc1c(COC(=O)NCC)c2n(c1CC)Cc1c(c3ccccc3n1C)C2
IC50 (PC-3): 5 µM | IC50 (CCRF-CEM): 160 nM | IC50 [1]: 2.85 µM | IC50 (HCT-116): 1.8 µM | IC50 [2]: 3.9 µM

COc1ccc(-c2c(CO)c(CO)c3n2Cc2c(c4ccccc4n2C)C3)cc1OC
IC50 (PC-3): 37.9 µM | IC50 (CCRF-CEM): 960 nM | IC50 [1]: 33.1 µM | IC50 [2]: 37.2 µM

CC(C)NC(=O)OCc1c(COC(=O)NC(C)C)c(-c2ccc(F)c(F)c2)n2c1Cc1c(n(C)c3ccccc13)C2
IC50 (PC-3): 34.2 µM | IC50 (CCRF-CEM): 440 nM | IC50 [1]: 18.3 µM | IC50 [2]: 15.2 µM

COc1ccc(-c2c(COC(=O)NC(C)C)c(COC(=O)NC(C)C)c3n2Cc2c(c4ccccc4n2C)C3)cc1OC
IC50 (CCRF-CEM): 300 nM

COc1cccc2c1C(=O)c1c(O)c3c(c(O)c1C2=O)C[C@@](O)(C(=O)CO)C[C@@H]3O[C@H]1C[C@H](N)[C@H](O)[C@H](C)O1 [DOXORUBICIN]
Ratio IC50 (MES-SA): 60.52 | IC50 [6]: 2300 nM | IC50 [7]: 38 nM

Cc1c(CO)c(CO)c2n1Cc1c(c3ccccc3n1Cc1ccccc1)C2
IC50 (PC-3): 4.52 µM | IC50 (CCRF-CEM): 290 nM | IC50 [1]: 2.76 µM | IC50 [2]: 4.17 µM

CCc1c(CO)c(CO)c2n1Cc1c(c3ccccc3n1C)C2
IC50 (PC-3): 3.32 µM | IC50 (CCRF-CEM): 200 nM | Ratio IC50 (MES-SA): 0.61 | Ratio IC50 [3]: 0.79 | IC50 [6]: 470 nM | IC50 [7]: 770 nM | IC50 [8]: 4.24 µM | IC50 (HT-29): 8.56 µM | IC50 (A549): 3.15 µM | IC50 [1]: 1.32 µM | IC50 [2]: 2.11 µM | IC50 (KB): 1970 nM | IC50 [4]: 1560 nM

Cn1c2c(c3ccccc31)Cc1c(CO)c(CO)c(-c3ccc(F)c(Cl)c3)n1C2
IC50 (CCRF-CEM): 14400 nM

COc1cc(-c2c(COC(=O)NC(C)C)c(COC(=O)NC(C)C)c3n2Cc2c(c4ccccc4n2C)C3)cc(OC)c1OC
IC50 (CCRF-CEM): 950 nM

CCNC(=O)OCc1c(COC(=O)NCC)c2n(c1C)Cc1c(c3ccccc3n1Cc1ccccc1)C2
IC50 (PC-3): 5.05 µM | IC50 (CCRF-CEM): 140 nM | IC50 [5]: 8.31 µM | IC50 (HCT-116): 3.84 µM | IC50 [2]: 5.42 µM

Cn1c2c(c3ccccc31)Cc1c(CO)c(CO)c(-c3ccc(F)cc3)n1C2
IC50 (CCRF-CEM): 1460 nM

Cn1c2c(c3ccccc31)Cc1c(CO)c(CO)c(-c3ccc(Cl)cc3)n1C2
IC50 (MX1): 11.3 µM | IC50 (PC-3): 12.9 µM | IC50 (CCRF-CEM): 4580 nM | IC50 [1]: 23.8 µM | IC50 (HCT-116): 17.5 µM | IC50 [2]: 17.2 µM

Cc1c(COC(=O)NC(C)C)c(COC(=O)NC(C)C)c2n1Cc1c(c3ccccc3n1Cc1ccccc1)C2
IC50 (PC-3): 4.18 µM | IC50 (CCRF-CEM): 100 nM | IC50 [5]: 7.26 µM | IC50 [1]: 4.66 µM | IC50 (HCT-116): 3.92 µM | IC50 [2]: 4.2 µM

Cc1c(COC(=O)NC(C)C)c(COC(=O)NC(C)C)c2n1Cc1c(c3ccccc3n1C)C2
IC50 (MX1): 0.25 µM | IC50 (PC-3): 3.03 µM | IC50 (CCRF-CEM): 30 nM | IC50 (HT-29): 10.8 µM | IC50 (A549): 3.81 µM | IC50 [1]: 2.43 µM | IC50 (HCT-116): 1.26 µM | IC50 [2]: 1.45 µM

COc1ccc(-c2c(CO)c(CO)c3n2Cc2c(c4ccccc4n2C)C3)cc1
IC50 (CCRF-CEM): 1300 nM

CC(C)NC(=O)OCc1c(COC(=O)NC(C)C)c(-c2ccc(Cl)cc2)n2c1Cc1c(n(C)c3ccccc13)C2
IC50 (MX1): 12.4 µM | IC50 (PC-3): 13.1 µM | IC50 (CCRF-CEM): 440 nM | IC50 [1]: 14 µM | IC50 (HCT-116): 9.28 µM | IC50 [2]: 12.7 µM

CCNC(=O)OCc1c(COC(=O)NCC)c2n(c1C)Cc1c(c3ccccc3n1CC)C2
IC50 (PC-3): 4.61 µM | IC50 (CCRF-CEM): 140 nM | Activity (Escherichia coli): Active | IC50 [5]: 5.14 µM | IC50 [1]: 1.4 µM | IC50 (HCT-116): 3.22 µM | IC50 [2]: 4.9 µM
